Assay results: article PMC7498158 (Journal of Medicinal Chemistry, 2020)

Legend:
Format in all cases: biochemical
Conditions in all cases: 10 μM
hNAPE-PLD = hNAPE-PLD (Homo sapiens, UniProt Q6IQ20); assay: NAPE-PLD surrogate substrate
hPLA2G4E = target: T1, hPLA2G4E (Homo sapiens, UniProt Q3MJ16); assay: gel-based ABPP with FP-TAMRA, hPLA2G4E-overexpressing membrane lysate
T1 sequence (Q3MJ16 1-868): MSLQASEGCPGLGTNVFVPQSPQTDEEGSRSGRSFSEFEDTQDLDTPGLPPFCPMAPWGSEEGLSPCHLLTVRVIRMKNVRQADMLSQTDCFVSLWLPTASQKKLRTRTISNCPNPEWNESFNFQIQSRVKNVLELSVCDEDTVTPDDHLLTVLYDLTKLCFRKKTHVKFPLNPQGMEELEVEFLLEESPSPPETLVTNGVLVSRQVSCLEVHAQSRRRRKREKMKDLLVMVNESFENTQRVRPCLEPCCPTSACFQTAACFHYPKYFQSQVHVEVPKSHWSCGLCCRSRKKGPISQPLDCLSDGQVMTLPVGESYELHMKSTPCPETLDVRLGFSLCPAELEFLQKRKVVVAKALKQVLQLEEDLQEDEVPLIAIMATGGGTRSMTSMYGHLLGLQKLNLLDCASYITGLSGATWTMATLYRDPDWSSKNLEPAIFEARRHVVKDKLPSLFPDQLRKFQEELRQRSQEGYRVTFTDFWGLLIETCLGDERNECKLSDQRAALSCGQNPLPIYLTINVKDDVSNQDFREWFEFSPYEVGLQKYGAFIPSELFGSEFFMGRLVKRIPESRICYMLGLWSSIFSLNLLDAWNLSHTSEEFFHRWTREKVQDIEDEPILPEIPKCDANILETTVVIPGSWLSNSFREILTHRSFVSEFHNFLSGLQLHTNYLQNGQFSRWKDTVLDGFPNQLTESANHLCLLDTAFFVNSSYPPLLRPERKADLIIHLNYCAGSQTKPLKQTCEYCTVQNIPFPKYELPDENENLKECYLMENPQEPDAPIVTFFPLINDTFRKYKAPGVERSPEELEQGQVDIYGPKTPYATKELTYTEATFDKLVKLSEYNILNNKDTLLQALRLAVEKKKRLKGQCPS
Summary of the method: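 Membrane lysate from hPLA2G4E-overexpressing cells (1 μg/μL) was preincubated with test compound in DMSO (30 min, rt), then labeled with FP-TAMRA (50 nM, 5 min, rt). Proteins were denatured in Laemmli buffer and resolved on 8% acrylamide SDS-PAGE. In-gel fluorescence was normalized to Coomassie staining.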

mDAGLβ = target: T2, mDAGLβ (Mus musculus, UniProt Q91WC9); assay: gel-based ABPP, mouse brain membrane proteome
T2 sequence (Q91WC9 1-669): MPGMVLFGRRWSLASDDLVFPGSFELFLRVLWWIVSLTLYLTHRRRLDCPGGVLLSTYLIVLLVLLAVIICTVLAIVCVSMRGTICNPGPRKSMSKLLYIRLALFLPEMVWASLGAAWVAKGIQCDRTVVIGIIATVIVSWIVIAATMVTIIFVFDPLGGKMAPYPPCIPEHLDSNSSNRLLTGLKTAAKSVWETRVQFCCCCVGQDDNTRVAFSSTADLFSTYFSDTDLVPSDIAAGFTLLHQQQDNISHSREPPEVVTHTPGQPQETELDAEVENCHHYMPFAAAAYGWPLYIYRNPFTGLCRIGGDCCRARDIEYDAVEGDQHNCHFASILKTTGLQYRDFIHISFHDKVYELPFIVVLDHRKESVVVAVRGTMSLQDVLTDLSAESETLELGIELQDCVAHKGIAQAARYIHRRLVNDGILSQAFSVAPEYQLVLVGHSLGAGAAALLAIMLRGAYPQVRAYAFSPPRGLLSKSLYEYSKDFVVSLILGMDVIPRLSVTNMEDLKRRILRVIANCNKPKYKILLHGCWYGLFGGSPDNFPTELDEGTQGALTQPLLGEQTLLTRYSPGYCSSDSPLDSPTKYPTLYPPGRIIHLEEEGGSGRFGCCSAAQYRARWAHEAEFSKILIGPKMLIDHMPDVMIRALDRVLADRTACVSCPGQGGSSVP
Summary of the method: (§1)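 Mouse brain was dounce-homogenized in 20 mM HEPES pH 7.2 with DTT, MgCl2 and benzonase. The membrane pellet from ultracentrifugation (100,000g, 45 min, 4 °C) was used at 2 μg/μL. It was preincubated with test compound in DMSO (30 min, rt), then labeled with MB064 (250 nM) or FP-TAMRA (500 nM) for 15 min at rt. Samples ran on 10% SDS-PAGE; fluorescence was normalized to Coomassie staining.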

hMAGL = target: T3, hMAGL (Homo sapiens, UniProt Q99685); assay: natural substrate-based fluorescence assay MAGL
T3 sequence (Q99685 1-303): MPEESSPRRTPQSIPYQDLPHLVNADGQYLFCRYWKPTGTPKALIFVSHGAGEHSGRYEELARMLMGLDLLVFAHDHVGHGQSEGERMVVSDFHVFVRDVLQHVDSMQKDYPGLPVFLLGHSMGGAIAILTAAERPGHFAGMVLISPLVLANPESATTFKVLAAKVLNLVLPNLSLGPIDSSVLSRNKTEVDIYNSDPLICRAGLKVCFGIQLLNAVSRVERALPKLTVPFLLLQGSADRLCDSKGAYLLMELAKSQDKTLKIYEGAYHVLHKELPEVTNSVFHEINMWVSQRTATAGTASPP

mFAAH = target: T4, mFAAH (Mus musculus, UniProt O08914); assay: gel-based ABPP, mouse brain membrane proteome
T4 sequence (O08914 1-579): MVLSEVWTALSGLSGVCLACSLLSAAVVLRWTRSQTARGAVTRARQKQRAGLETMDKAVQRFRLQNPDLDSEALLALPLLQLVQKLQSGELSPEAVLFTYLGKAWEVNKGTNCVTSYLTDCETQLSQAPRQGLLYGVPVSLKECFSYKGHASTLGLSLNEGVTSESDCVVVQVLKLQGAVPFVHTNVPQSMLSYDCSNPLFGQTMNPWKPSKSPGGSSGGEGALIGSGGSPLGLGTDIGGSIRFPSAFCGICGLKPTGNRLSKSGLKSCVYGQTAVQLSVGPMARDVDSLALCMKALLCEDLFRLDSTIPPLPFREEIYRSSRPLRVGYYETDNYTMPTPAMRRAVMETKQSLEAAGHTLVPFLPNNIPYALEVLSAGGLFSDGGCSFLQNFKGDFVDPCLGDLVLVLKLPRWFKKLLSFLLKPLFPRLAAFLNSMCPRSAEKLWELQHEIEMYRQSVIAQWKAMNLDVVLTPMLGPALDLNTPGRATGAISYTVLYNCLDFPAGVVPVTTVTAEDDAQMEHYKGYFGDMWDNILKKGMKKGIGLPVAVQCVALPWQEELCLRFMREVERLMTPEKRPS
Summary of the method: as §1

Sequence of hNAPE-PLD (Q6IQ20 whole entry): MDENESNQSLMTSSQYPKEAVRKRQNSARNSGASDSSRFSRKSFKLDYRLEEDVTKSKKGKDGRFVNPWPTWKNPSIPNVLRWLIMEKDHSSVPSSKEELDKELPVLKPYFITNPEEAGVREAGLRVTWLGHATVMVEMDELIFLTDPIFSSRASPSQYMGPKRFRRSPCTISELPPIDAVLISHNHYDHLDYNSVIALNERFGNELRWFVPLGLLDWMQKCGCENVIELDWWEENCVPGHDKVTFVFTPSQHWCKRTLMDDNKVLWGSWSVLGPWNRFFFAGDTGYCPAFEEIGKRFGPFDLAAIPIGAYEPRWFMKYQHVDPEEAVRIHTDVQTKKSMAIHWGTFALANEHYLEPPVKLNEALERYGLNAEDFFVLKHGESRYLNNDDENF

O=C(CCCc1ccccc1)C(=O)NCCc1ccc(Oc2ccccc2)cc1 [Compound 51, 2-Oxo-N-(4-phenoxyphenethyl)-5-phenylpentanamide]
not inhibited: inhibition of NAPE-PLD (in words) (hNAPE-PLD) | inhibition of PLA2G4E (in words) (hPLA2G4E) | inhibition of DAGLβ (in words) (mDAGLβ) | inhibition of MAGL (in words) (hMAGL) | inhibition of FAAH (in words) (mFAAH)
